Shown are actives, neighbours in structure and some others; about 1.4% of the full set was active somewhere.
DAGLB inhibitor: diacylglycerol lipase beta (human) inhibition. HEK293T DAGLB membrane lysate, EnzChek fluorogenic substrate. Q8NCG7. inhibition, % at 5.17 µM. 340,000 tested, 0.059% active. AID 504411; in the data active = inhibition above about 34%;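 also: 0% = enzyme with vehicle and 100% = wells lacking enzyme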
DDE Tn7 FP inh: DD(E)-Tn7 binding inhibition, primary FP screen; P02675; FP displacement of FITC-Tn7 peptide from fibrin DD(E); 0% = median of compound wells per plate; 370,000 tested, 0.13% active; AID 720508; inhibition, % at 8.3 µM;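 active = inhibition above the mean of compounds falling within the control limits plus 3 SD of them, cut at about 14% in these data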;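 also: 0% = plate median of compound wells and 100% = 10 µM Aha-Tn7 peptide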
Target sequence (P02675 whole entry, looked up): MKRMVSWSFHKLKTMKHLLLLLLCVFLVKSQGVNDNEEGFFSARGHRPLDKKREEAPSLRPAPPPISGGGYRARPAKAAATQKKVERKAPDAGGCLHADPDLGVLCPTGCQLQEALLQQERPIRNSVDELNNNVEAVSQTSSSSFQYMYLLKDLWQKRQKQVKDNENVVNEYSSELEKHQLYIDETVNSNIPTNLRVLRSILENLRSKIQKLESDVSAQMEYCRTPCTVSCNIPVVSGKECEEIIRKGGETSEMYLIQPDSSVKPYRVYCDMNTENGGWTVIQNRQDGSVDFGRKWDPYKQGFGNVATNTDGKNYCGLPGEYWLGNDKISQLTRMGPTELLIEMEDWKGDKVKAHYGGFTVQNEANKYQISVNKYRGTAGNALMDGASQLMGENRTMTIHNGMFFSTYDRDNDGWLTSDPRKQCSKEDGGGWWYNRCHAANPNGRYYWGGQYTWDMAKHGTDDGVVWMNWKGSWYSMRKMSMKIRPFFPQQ
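Test system – human fibrin DD(E) · Times – 10 min preincubation, 3 h with tracer, room temperature · Detection – fluorescence polarization of the labelled Tn7 tracer · Measure – percent inhibition normalized to high-control wells · Benchmarks – high control wells with 10 µM unlabelled Aha-Tn7 peptide (full inhibition) · Repeats – singlicate testing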
MT1-MMP act inh: inhibitors of human MT1-MMP activation; 360,000 tested, 0.061% active; P50281; GFP/RFP ratio change, % at 20 µM; HT1080 RFP-PRO-GFP cells, GFP/RFP ratio fluorescence, overnight; percent of plate control window, DMSO zero;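 active = GFP/RFP ratio change of at least 30% with cell ATP level not reduced by more than half and red fluorescence within 50% of control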
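Read-out: GFP/RFP fluorescence ratio; Test system: RFP-PRO-GFP reporter HT1080 cells; Compound dosing: single-point 20 µM compound, 1% DMSO; Times: overnight compound exposure at 37 °C.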
H9c2 protect: protects H9c2 cardiomyocytes from peroxide injury; H2O2 injury protection, ATPLite, 2 h; protection from H2O2 cell death, % at 20 µM; 360,000 tested, 0.63% active; AID 588492;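 active = compounds giving at least 50% protection of heart cells from peroxide-induced death in the single-dose screen, raw or plate-pattern-corrected value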;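 also: 0% = DMSO wells with peroxide and 100% = DMSO wells without peroxide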
DDE Tn6 FP inh: disrupts Tn6 cyclic peptide binding to fibrin D-Dimer-E complex. P02675. Fibrin DD(E) TRITC-Tn6 fluorescence polarization displacement. inhibition, % at 8.3 µM. 370,000 tested, 0.21% active;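 active = inhibition above a per-campaign cutoff: mean of compounds within control limits plus 3 SD, cut at about 15% in these data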;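 also: 0% = median of all compound wells on the plate and 100% = blocking peptide control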
H9c2 TAG inh: inhibitors of triacylglycerol accumulation | H9c2 cells, Nile Red lipid (TAG) fluorescence; cells loaded with 200 µM oleic acid | inhibition, % at 12.5 µM | 230,000 tested, 0.66% active;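 active = pattern-corrected inhibition of lipid staining of at least 50% with the nuclear-stain viability signal not falling by more than 50%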;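 also: 0% = DMSO wells and 100% = triacsin C control wells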
Starred values were filed as active, the others as inactive; . = not tested or not shown; ! = repeats disagree.

SMILES	DAGLB inhibitor	DDE Tn7 FP inh	MT1-MMP act inh	H9c2 protect	DDE Tn6 FP inh	H9c2 TAG inh
Cn1nnnc1N=N/C(=N/Nc1ccccc1)c1ccccc1	17	-2	9	21	-4	72*
Cc1nn(CCC(=O)NNC(=O)Nc2ccccc2)c(C)c1[N+](=O)[O-]	.	-6	.	.	-2	.
Cc1ccc2cc3cc(C(=O)NCCCN4CCCC4)oc3nc2c1	0	-1	5	5	1	.
NC(=S)NN=Cc1nccc2c(C(F)(F)C(F)(F)C(F)(F)F)cccc12	2	4	6	5	10	74*
O[C@H](COc1cccc(Br)c1)CN1CCC(C(O)(c2ccccc2)c2ccccc2)CC1	.	-7	.	.	-4	.
Nn1c(SCC(=O)Nc2ccc(Br)cn2)nnc1-c1n[nH]c2c1CCC2	.	0	.	.	1	.
COc1ccccc1/C=C1\SC(=S)N(CCC(=O)NNC(=O)c2ccccc2O)C1=O	3	.	8	60*	.	.
CCOC(=O)Cn1nc(Cc2ccccc2)c2ccccc2c1=O	0	7	0	-12	-12	24
Cc1ccc(NC(=O)Cn2c(O)c(N=NC(N)=S)c3ccccc32)cc1	12	-2	3	2	-4	.
CC(C)[C@H](NC(=O)c1ccccc1)C(=O)N1CCC[C@H]1C(=O)NCc1ccccc1	.	-4	.	.	3	.
CSc1cccc(NC(=O)C(=O)NCc2ccccc2)c1	.	7	4	-3	-4	-11
O=C(Nc1nc2ccccc2n1Cc1ccccc1)c1ccco1	-1	-5	-1	58*	-10	0
CC(C)n1cc(NC(=O)c2cc(-c3ccccc3)on2)cn1	1	-1	11	6	-3	50*
Cc1ccc(NC(=O)CSc2nnc3ccc(-c4ccncc4)nn23)cc1	-1	5	-5	5	-1	9
Cc1cccc(OCC(=O)NCc2n[nH]c(=O)c3ccccc23)c1	-2	-6	1	42	0	1
CCN(CC)CCNc1cc(C)nc2c1C(=O)C(=O)C=C2N1CCCCC1	3	-6	-19	12	-8	82*
O=C1c2ccccc2NC(c2ccc(Cl)cc2Cl)N1O (centres undefined)	5	5	1	61*	-1	-12
O=C(Nc1ccc(-c2noc(-c3cccs3)n2)cc1)c1cccnc1	1	-2	6	64*	-2	0
COc1ccc(N=Nc2ccc(O)c3ncccc23)cc1	26	2	8	22	-5	77*
Cc1ccc(S(=O)(=O)N2CCCC2C(=O)N2CCN(c3ccccc3)CC2)cc1 (centres undefined)	.	-8	.	.	4	.
COc1ccc(O)c(/C=N/Nc2nc(C)cc(-c3ccccc3)n2)c1	-1	3	3	66*	-3	13
Oc1ccccc1O	1	2	4	66*	8	25
COc1ccc(CN2CN3Cc4ccccc4C3CS2(=O)=O)cc1 (centres undefined)	.	-3	.	.	-1	.
COc1ccc2nc(-c3ccccn3)[nH]c2c1	-1	4	2	-13	-3	70*
COC(=O)[C@@]12CCCCC3=C1N(CCC3)C(=O)[C@H]2CC(=O)NCc1cccs1	.	-5	.	.	5	.
SMILES	DAGLB inhibitor	DDE Tn7 FP inh	MT1-MMP act inh	H9c2 protect	DDE Tn6 FP inh	H9c2 TAG inh
O=C1/C(=C\c2ccccc2)CN(C(=O)CCN2CCCCC2)C/C1=C/c1ccccc1	-4	1	6	-15	5	46
CC(OC(=O)Cn1[nH]c(=O)c2ccccc2c1=O)C(=O)Nc1cccc(Cl)c1 (centres undefined)	-1	-5	2	59*	-5	-2
CCCCN1C(=O)N2CCc3ccccc3C2CS1(=O)=O (centres undefined)	.	-1	.	.	-7	.
O=C(Nc1nc2ccccc2[nH]1)c1ccc([N+](=O)[O-])cc1	1	3	-2	-17	3	-10
O=[N+]([O-])c1cccc(NCCCN2CCC(C(O)(c3ccccc3)c3ccccc3)CC2)c1	.	2	.	.	-2	.
CN(CC(=O)Nc1ccccc1Br)C(=O)CCc1nc2ccccc2c(=O)[nH]1	1	2	-7	73*	2	15
